Published values pooled from the literature.
Protocols differ between the studies behind these lines.
Observed: metabolic stability
Host: mouse

With `NC1=NN(c2ccc(Oc3ccccc3)c(S(=O)(=O)O)c2)C(=O)C1` the half-life was 51.2 min (liver microsomes; 1 µM).
With `Cc1[nH]c(C)c(S(=O)(=O)Nc2ccc(C(F)(F)F)c(Cl)c2Cl)c1C(=O)N1CCC(F)(F)C1` the half-life was 44 min (liver microsomes).
For `O=c1c2c(F)cc(Cl)cc2[nH]c2cccc(Oc3ccc(OC(F)(F)F)cc3)c12`, the half-life was > 60 min (liver microsomes; 1 µM; pH 7.4).
`OCc1ccc(-c2nn(Cc3ccccc3)c3ccccc23)o1` gave a half-life of 3 min (liver microsomes).
With `Cc1cc(-c2ccnc3[nH]cc(F)c23)cc(F)c1[C@@]1(O)[C@H](C)CNC[C@@H]1C` the half-life was 18.9 min (liver microsomes).
The half-life of `Nc1nnc(-c2ccccc2O)cc1N1CCN(Cc2ccc(N3CCC(CN4CCN(c5ccc6c(c5)C(=O)N(C5CCC(=O)NC5=O)C6=O)CC4)CC3)c(F)c2)CC1` (stereo not drawn) is reported as 59 min (liver microsomes; 1 mM).
With `O=c1c2ccc(Oc3ccc(OC(F)(F)F)cc3)cc2[nH]c2ccc(F)c(Cl)c12` the half-life was > 60 min (liver microsomes; 1 µM; pH 7.4).
The half-life of `NS(=O)(=O)c1nnc(NC(=O)CCC2CC3CCC2C3)s1` (stereo not drawn) is reported as 46 min (liver microsomes).
With `Cc1cc(-c2ccnc3[nH]cc(F)c23)cc(F)c1[C@@]1(O)[C@H](C)CN(C2COC2)C[C@@H]1C` the half-life was 1.7 min (liver microsomes).
`CN(C)CC(=O)OCc1cc2[nH]c(=S)n(Cc3cccnc3)c(=O)c2cc1Cl` gave a half-life of < 5 min (liver microsomes; 1 µM; pH 7.4).
For `O=c1c2ccc(Oc3ccc(OC(F)(F)F)cc3)cc2[nH]c2ccc(Cl)c(F)c12`, the half-life was > 60 min (liver microsomes; 1 µM; pH 7.4).
`NS(=O)(=O)c1nnc(NC(=O)CCC2CCC(F)(F)CC2)s1` gave a half-life of > 120 min (liver microsomes).
For `CCN(CC)CCOc1ccc2c(=O)c3c([nH]c2c1)CCCC3`, the half-life was > 60 min (liver microsomes; 1 µM; pH 7.4).
For `CCN(CC)CCNC(=O)c1c(C)[nH]c(/C=C2\C(=O)Nc3ccc(F)cc32)c1C`, the half-life was 12.6 min (liver microsomes; 1 µM).
For `Cc1cc(-c2ccnc3[nH]cc(F)c23)cc(F)c1[C@@]1(O)[C@H](C)CN(C(=O)CN)C[C@@H]1C`, the half-life was 84.1 min (liver microsomes).
The half-life of `O=c1c2c([nH]c3cc(Oc4ccc(OC(F)(F)F)cc4)c(F)cc13)CCCC2` is reported as 13.2 min (liver microsomes; 1 µM; pH 7.4).
`Cc1cc(-c2ccnc3[nH]cc(F)c23)cc(F)c1[C@@]1(O)[C@H](C)CN(C(C)C)C[C@@H]1C` has a half-life of 1.5 min (liver microsomes).
`CCCCCCCCCCCCCCCC(=O)NCCOC(=O)C[C@@H](CN)CC(C)C` gave a half-life of 95 min (liver microsomes; 1 µM; pH 7.4).
With `O=c1c2ccc(Oc3cccc(OC(F)(F)F)c3)cc2[nH]c2cc(Cl)cc(F)c12` the half-life was 57 min (liver microsomes; 1 µM; pH 7.4).
The half-life of `Cc1ccc2[nH]c(=S)n(Cc3cccnc3)c(=O)c2c1` is reported as 4.9 min (liver microsomes; 1 µM; pH 7.4).
`O=c1c2c([nH]c3cc(OCc4ccc(OC(F)(F)F)cc4)ccc13)CCCC2` has a half-life of > 60 min (liver microsomes; 1 µM; pH 7.4).
For `C[C@@H]1CNC[C@H](C)[C@@]1(O)c1ccc(-c2ccnc3[nH]cc(F)c23)cc1Cl`, the half-life was 9.1 min (liver microsomes).
For `Cc1c(C)n(Cc2cccc(OC(C)(C)C(=O)O)c2)c2ccc(C(=O)N[C@@H](C)c3ccc(C(C)(C)C)cc3)cc12`, the half-life was > 60 min (liver microsomes).
For `COCC(=O)OCc1cc2[nH]c(=S)n(Cc3cccnc3)c(=O)c2cc1Cl`, the half-life was < 5 min (liver microsomes; 1 µM; pH 7.4).
`C=CCn1c(=O)c2cnc(Nc3ccc(N4CCN(C)CC4)cc3)nc2n1-c1ccc2c(n1)[C@@](O)(CC)CC2` has a half-life of 91 min (hepatocytes).
`CC(C)n1ncc2c(C(=O)NCC3(C)CNC3)cc(C3CC3)nc21` has a half-life of > 145 min (liver microsomes).
For `Cc1cc(-c2ccnc3[nH]cc(F)c23)cc(F)c1[C@@]1(O)[C@H](C)CN(C)C[C@@H]1C`, the half-life was 1.7 min (liver microsomes).
`O=c1c2cc(Cl)ccc2[nH]c(=S)n1Cc1cccnc1` has a half-life of 27 min (liver microsomes; 1 µM; pH 7.4).
The half-life of `O=c1c2cccc(Oc3ccc(OC(F)(F)F)cc3)c2[nH]c2cc(Cl)cc(F)c12` is reported as > 60 min (liver microsomes; 1 µM; pH 7.4).
`Cc1[nH]c(C)c(S(=O)(=O)Nc2ccc(C(F)(F)F)c(Cl)c2)c1C(=O)N(C)C` has a half-life of 3.9 min (liver microsomes).
